Publication PMC10498798 (Mycobiology, 2023)
Converted amounts (≈) assume the structure as drawn. “Also recorded” adds a separate entry of the source. Where two headings read alike, the source gives them in different places.

Key:
[1] = system: NO production in LPS-stimulated RAW 264.7 macrophages; assay: Nitrite; format: cell-based, murine
Procedure, shortened: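 RAW 264.7 cells were seeded at 2x10^5 per well and grown to about 70% confluence, then serum-starved in 1% FBS medium. Test compound was given at non-cytotoxic concentrations for 24 h at 37 °C, then cells were stimulated with 1 µg/mL LPS for 24 h. Supernatant nitrite was measured with Griess reagent (30 °C, 20 min) at 550 nm against a sodium nitrite standard curve. Runs were in triplicate, and IC50 came from inhibition-concentration plots.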

RAW 264.7 macrophages = assay: MTT cell viability of RAW 264.7 macrophages; format: cell-based, murine
Procedure, shortened: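 RAW 264.7 cells were kept in DMEM with 10% FBS and penicillin/streptomycin at 37 °C, 5% CO2. Exponential-phase cells (5x10^4 per well) were exposed to serially diluted test compound (50-25-12.5-6.25 µg/mL) plus 1 µg/mL LPS for 36 h. MTT (0.5 mg/mL) was then added for 4 h at 37 °C. Formazan was dissolved in DMSO and read at 570 nm. Runs were in triplicate.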

[2] = system: Hep-G2 (Human hepatocellular carcinoma); assay: MTT cytotoxic assay, Hep-G2; format: cell-based; conditions: for IC50: Homo sapiens, HepG2, 36 h, read-out: IC50 Hep-G2
[3] = system: A549 (Human lung carcinoma); assay: MTT cytotoxic assay, A549; format: cell-based; conditions: for IC50: Homo sapiens, A549, 36 h, read-out: IC50 A549
[4] = system: MCF-7 (Human breast adenocarcinoma); assay: MTT cytotoxic assay, MCF-7; format: cell-based; conditions: for IC50: Homo sapiens, MCF7, 36 h, read-out: IC50 MCF-7
[5] = system: Vero cells (monkey kidney epithelial cells); assay: MTT cytotoxic assay, Vero cells; format: cell-based; conditions: for IC50 Vero: MTT; for IC50: Primates, Vero
[6] = molecular target: T1, porcine pancreatic lipase (Type II) (Sus scrofa, UniProt P00591); assay: Lipase inhibitory assay; format: biochemical; conditions: for inhibition at 500 µg/mL / inhibition at 125 µg/mL / inhibition at 250 µg/mL: read-out: Enzyme inhibition (pancreatic lipase)
T1 sequence (P00591 1-450): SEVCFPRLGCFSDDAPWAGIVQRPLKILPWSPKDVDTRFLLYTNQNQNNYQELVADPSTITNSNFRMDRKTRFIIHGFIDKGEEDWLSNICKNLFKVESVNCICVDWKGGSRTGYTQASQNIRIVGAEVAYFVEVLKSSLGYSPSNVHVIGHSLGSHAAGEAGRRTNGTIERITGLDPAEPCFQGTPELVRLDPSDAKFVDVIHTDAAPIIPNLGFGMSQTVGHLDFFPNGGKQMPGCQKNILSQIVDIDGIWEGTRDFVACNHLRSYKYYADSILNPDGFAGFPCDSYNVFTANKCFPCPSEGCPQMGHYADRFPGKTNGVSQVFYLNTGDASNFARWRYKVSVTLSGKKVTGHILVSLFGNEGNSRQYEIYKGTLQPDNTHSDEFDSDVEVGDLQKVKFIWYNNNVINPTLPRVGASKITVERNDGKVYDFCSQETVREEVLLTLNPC
Procedure, shortened: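 Porcine pancreatic lipase (Type II, 0.1 mg) was mixed with 6.66 μM p-nitrophenyl palmitate in ethanol/acetonitrile (2:1, v/v) and test compound in 0.061 M Tris-HCl, pH 8.5. The mixture was incubated at 37 °C for 25 min, stopped with ethanol, and substrate hydrolysis read at 405 nm. Runs were in triplicate. IC50 was estimated from inhibition-versus-concentration plots.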

[7] = system: α-glucosidase from Saccharomyces cerevisiae; assay: Alpha-glucosidase inhibitory assay; format: biochemical; conditions: for α-glucosidase inhibition rate: concentration of 400 µg/mL; for IC50: read-out: IC50 α-glucosidase, µM equivalent, converted from µg/mL
[8] = 36 h, read-out: IC50 Vero, MTT, 36 h
[9] = Mus musculus, RAW264.7, read-out: NO inhibition
[10] = read-out: IC50 Vero, μM equivalent, converted from µg/mL

Row | SMILES | IC50 [2] [µg/mL] | IC50 [3] [µg/mL] | IC50 [4] [µg/mL] | IC50 Vero ([5]; 36 h) | IC50 [5, 8] [µg/mL] | inhibition at 1 µg/mL [1, 9] [%] | inhibition at 5 µg/mL [1, 9] [%] | inhibition at 25 µg/mL [1, 9] [%] | Cell survival (RAW 264.7 macrophages; test concentration 1 µg/mL) [%] | Cell survival (RAW 264.7 macrophages; test concentration 5 µg/mL) [%] | Cell survival (RAW 264.7 macrophages; test concentration 25 µg/mL) [%] | Cell survival (RAW 264.7 macrophages; test concentration 50 µg/mL) [%] | inhibition at 500 µg/mL [6] [%] | α-glucosidase inhibition rate [7] | IC50 [5, 10] [µM] | IC50 [6] [µM] | inhibition at 125 µg/mL [6] [%] | inhibition at 250 µg/mL [6] [%] | IC50 α-glucosidase [7] [µg/mL] | IC50 [7] [µM] | other results
1 | COc1cc(O)cc(O)c1C(=O)/C=C/c1ccccc1 [Cardamonin, reference compound] |  |  |  |  |  |  |  |  |  |  |  |  |  |  |  |  |  |  |  |  | NO half-maximal inhibitory concentration (IC50) ([1]; LPS-stimulated RAW 264.7): 0.62 µg/mL; NO inhibition ([1]; test concentration 0.81 µg/mL (3 µM), LPS 1 µg/mL): 86.93 ± 0.96%; Cell survival (RAW 264.7 macrophages; test concentration 0.81 µg/mL (3 µM)): 71.80 ± 0.51%
2 | CC(C)[C@@H](C)/C=C/[C@@H](C)[C@H]1CC[C@H]2C3=C[C@@H](O)[C@@]4(O)C[C@@H](O)CC[C@]4(C)[C@H]3CC[C@]12C [Compound (1), cerevisterol] | > 50 | > 50 | > 50 | did not show any cytotoxicity | > 50 | 14.4 ± 1.5 | 30.9 ± 1.04 | 48.8 ± 1.43 | 98.05 ± 0.67 | 97.69 ± 1.20 | 96.78 ± 0.63 | 98.40 ± 1.73 | 0 | 12.69 ± 1.06% |  |  |  |  |  |  | IC50 Hep-G2 ([2]; MTT, 36 h): no significant effect; also recorded: did not show any cytotoxicity; IC50 A549 ([3]; MTT, 36 h): no significant effect; also recorded: did not show any cytotoxicity; IC50 MCF-7 ([4]; MTT, 36 h): no significant effect; also recorded: did not show any cytotoxicity; inhibition at 50 µg/mL [1, 9]: 54.2 ± 1.27%
3 | CC(C)[C@@H](C)/C=C/[C@@H](C)[C@H]1CC[C@@H]2[C@]1(C)CC[C@H]1[C@]23C=C[C@]2(C[C@@H](O)CC[C@]12C)OO3 [Compound (2), ergosterol peroxide] | 16.2 (≈ 37.8 µM) | 22.5 (≈ 52.4 µM) | 27.1 (≈ 63.2 µM) | 14.93 µg/mL (≈ 34.8 µM) |  | 28 ± 0.84 | 56.7 ± 1.29 | 81.4 ± 1.35 | 98.08 ± 1.26 | 83.99 ± 1.05 | 60.87 ± 2.21 | 2.18 ± 0.68 | 25.9 ± 1.24 | greater than 50% | 11.5 | > 1170 | 2.54 ± 1.6 | 11.7 ± 2.13 | 21.89 (≈ 51.1 µM) | 51.1 | 
4 | CC(C)[C@@H](C)/C=C/[C@@H](C)[C@H]1CCC2=C3C=C[C@@]4(O)C[C@@H](O)CC[C@]4(C)[C@H]3CC[C@@]21C [Compound (3), (3β,5α,22E)-ergosta-6,8(14),22-triene-3,5-diol] | 2.89 (≈ 7 µM) | 18.5 (≈ 44.9 µM) | 16.5 (≈ 39.9 µM) | 18.40 µg/mL (≈ 44.6 µM) | 10.4 | 32.8 ± 0.73 | 55.2 ± 1.2 | 71.4 ± 1.38 | 93.19 ± 0.49 | 93.86 ± 1.33 | 82.31 ± 0.78 | 1.70 ± 0.27 | 23.8 ± 2.31 | greater than 50% | 24.2 | > 1210 | 1.29 ± 1.11 | 12.1 ± 0.95 | 25.81 (≈ 62.5 µM) | 60 | 
5 | Cc1c2ccncc2c(C)c2c1[nH]c1ccccc12 [Ellipticine, reference compound] | 1.26 (≈ 5.12 µM) | 1.38 (≈ 5.6 µM) | 2.69 (≈ 10.9 µM) |  | 8.61 |  |  |  |  |  |  |  |  |  |  |  |  |  |  |  | 
